Rows were chosen to be rich in hits. Some 1.4% of all compounds tested hit in one or more screens of this group.
PAD4 inh = inhibitors of human PAD4. recombinant PAD4, RCA probe fluorescence polarization. 330,000 tested, 0.41% active. Q9UM07. inhibition, % at 6.36 µM;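 active means percent inhibition above a cutoff equal to the mean of all tested compounds plus 3 SD, cut at about 15% in these data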
Target sequence (Q9UM07 whole entry, looked up): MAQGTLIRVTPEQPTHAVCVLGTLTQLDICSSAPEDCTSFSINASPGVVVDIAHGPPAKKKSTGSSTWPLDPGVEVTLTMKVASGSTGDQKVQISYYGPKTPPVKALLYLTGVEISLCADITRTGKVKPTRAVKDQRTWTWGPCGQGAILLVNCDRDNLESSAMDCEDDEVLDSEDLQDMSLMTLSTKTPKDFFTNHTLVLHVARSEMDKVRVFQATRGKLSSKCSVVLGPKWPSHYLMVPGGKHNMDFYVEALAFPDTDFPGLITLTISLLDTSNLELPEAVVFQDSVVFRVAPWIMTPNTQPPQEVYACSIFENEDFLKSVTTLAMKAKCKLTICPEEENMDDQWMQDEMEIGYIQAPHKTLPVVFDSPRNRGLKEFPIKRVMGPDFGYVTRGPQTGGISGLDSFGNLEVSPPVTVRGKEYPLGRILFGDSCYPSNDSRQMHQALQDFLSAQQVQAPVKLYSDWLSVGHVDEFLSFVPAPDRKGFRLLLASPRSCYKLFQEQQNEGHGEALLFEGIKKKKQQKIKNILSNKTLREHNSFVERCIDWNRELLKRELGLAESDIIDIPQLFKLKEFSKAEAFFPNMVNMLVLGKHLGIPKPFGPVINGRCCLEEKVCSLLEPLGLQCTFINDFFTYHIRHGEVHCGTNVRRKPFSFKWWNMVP
CTSL1 counter = cathepsin L1 inhibition, PFM18AAP counter-screen; inhibition, % at 5.96 µM; recombinant F. hepatica cathepsin L1, Z-Leu-Arg-MCA fluorescence; AID 1906; 300,000 tested, 0.49% active;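 active means inhibition above the mean of all tested compounds plus 3 SD, set per screening campaign, cut at about 17% in these data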
TDP2 inh = blocks human TDP2 phosphodiesterase activity. 370,000 tested, 0.34% active. inhibition, % at 12.8 µM. AID 720702. O95551. recombinant TDP2, T5PNP hydrolysis, p-nitrophenol absorbance 415 nm;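 active means inhibition above the mean of all tested compounds plus 3 SD, set per campaign, cut at about 25% in these data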
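System – recombinant human TDP2 · Amount – 120 nM TDP2 per well · Buffer or medium – Mg2+-containing Tris-HCl buffer, pH 7.5 · Reagent – T5PNP substrate, 5 mM · Dosing – 12.8 µM single point, 1% DMSO · Incubation – 2 h at 37 °C · Measured by – epi absorbance · Read-out basis – percent inhibition · Benchmarks – high control without enzyme, low control DMSO plus TDP2 · Repeats – singlicate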
GSTO1 inh = GSTO1 inhibition, counter-screen for RBBP9 inhibitors; inhibition, % at 5.96 µM; P78417; AID 1974; recombinant GSTO1, activity-based probe fluorescence polarization; 300,000 tested, 1.1% active;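 active means inhibition above the campaign mean inhibition plus 3 SD, cut at about 35% in these data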
PAD4 FP conf = PAD4 (human) inhibition, confirmed; shares compounds with PAD4 inh; recombinant PAD4, RCA probe fluorescence polarization; inhibition, % at 6.36 µM; 1,200 tested, 28% active; AID 488796;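 active means mean inhibition across replicates above the hit cutoff set by the earlier primary screen, cut at about 15% in these data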;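 further: inhibitors block active-site labeling by the probe so polarization falls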
Large screens that a line does not name were inactive (follow-up assays come after a bar, where shown).

Cc1cc(N)ccc1-n1c(C)ccc1C	PAD4 inh 89.7, GSTO1 inh 81.9 | PAD4 FP conf inactive
COc1cccc(N2CCN(C(=O)c3cn(Cc4ccccc4)nc3-c3cccnc3)CC2)c1	PAD4 inh 20.9 (no result: CTSL1 counter, GSTO1 inh) | PAD4 FP conf inactive
COC(=O)[C@]12C[C@H](CC(=O)NCCCN3CCCC3=O)C(=O)N(Cc3ccc(Cl)cc3Cl)C1=C[C@H](C(C)(C)C)O[C@@H]2C	none (no result: PAD4 inh, CTSL1 counter, GSTO1 inh)
Cc1cc(C)c2c(c1)-c1c(ssc1=S)C(C)(C)N2C(=O)CSc1nncn1C	PAD4 inh 33.8 | PAD4 FP conf 31.6
Cc1ccc2nc(NC(=O)CSc3nncc(=O)n3N)sc2c1	PAD4 inh 19.0 | PAD4 FP conf inactive
CCCCn1c(SCC(=O)NCc2ccco2)nc2c(sc3ccccc32)c1=O	none
O=C(NCc1ccco1)/C(=C/c1ccccc1)NC(=O)c1ccco1	none
OC(c1ccccc1)(c1ccccc1)C1CCN(CCCOc2ccc(Br)cc2)CC1	none (no result: PAD4 inh, CTSL1 counter, GSTO1 inh)
CN(C)C(CNC(=O)c1cc2ccccc2o1)c1ccco1 (stereo unspecified)	PAD4 inh 88.1 (no result: CTSL1 counter, GSTO1 inh) | PAD4 FP conf inactive
CC1(C)c2ccccc2N2CCC(=O)NC21/C=C/c1ccco1 (stereo unspecified)	PAD4 inh 16.6 | PAD4 FP conf inactive
Cn1c(=O)n(C)c2cc(S(=O)(=O)NCCc3ccccc3)ccc21	none
CCC(=O)N(c1ccccc1)C1CCN(C(=O)C(Cc2ccccc2)NC(C)=O)CC1 (stereo unspecified)	none (no result: PAD4 inh, CTSL1 counter, GSTO1 inh)
O=C(NCc1ccccc1)C1(C(F)(F)F)C/C(=C/CCO)CCCO1 (stereo unspecified)	none
O=C(Nc1cccc(Cl)c1)c1ccccc1	none
Cc1ccc2c(c1)-c1c(ssc1=S)C(C)(C)N2C(=O)CSc1nncn1C	PAD4 inh 17.1 | PAD4 FP conf 21.9
CCCCC(=O)Nc1ccc(C(=O)NCC2COc3ccccc3O2)cc1 (stereo unspecified)	none (no result: PAD4 inh, CTSL1 counter, GSTO1 inh)
O=C(O)CCC(=O)c1ccc(-c2ccccc2)cc1	PAD4 inh 172.2 | PAD4 FP conf 15.9
Nc1nc2cc(S(=O)(=O)NC3=NCCCCC3)ccc2s1	PAD4 inh 28.2 | PAD4 FP conf 25.3
Cc1nnc(C)n1N=Cc1ccc(O)cc1O	none (no result: PAD4 inh, CTSL1 counter, GSTO1 inh)
Cc1ccc(OCCCNC2CCCC2)cc1	PAD4 inh 16.9 | PAD4 FP conf inactive
CCOC(=O)CN1C(=O)N(c2ccc(OC)cc2)[C@H]2CC3c4ccccc4C[C@]3(C)[C@@H](C(=O)N(C)C3CCCCC3)C[C@H]21 (stereo partly specified)	none (no result: PAD4 inh, CTSL1 counter, GSTO1 inh)
CC(C)(C)OC(=O)[C@H](Cc1ccccc1)NCC(=O)OCc1ccc(C(=O)NCc2ccccc2)cc1	none (no result: PAD4 inh, CTSL1 counter, GSTO1 inh)
O=c1[nH]c(Sc2ccc([N+](=O)[O-])cc2[N+](=O)[O-])nc2ccccc12	PAD4 inh 43.9 | PAD4 FP conf 19.1
Cc1nonc1OC(C)CNc1ccc([N+](=O)[O-])cc1 (stereo unspecified)	PAD4 inh 56.0 | PAD4 FP conf inactive
O=[N+]([O-])c1c(Nc2ccc(O)cc2)cc(Cl)c2nonc12	PAD4 inh 21.8 | PAD4 FP conf inactive
CCOC(=O)C(Nc1ccc2ccccc2c1)C(=O)OCC	PAD4 inh 21.2 | PAD4 FP conf inactive
COc1ccc(S[C@]2(C(=O)N(C)C)CC(=O)N(C(=O)/C=C/c3ccccc3)[C@@H]2c2ccc(OC)cc2)cc1	none (no result: PAD4 inh, CTSL1 counter, GSTO1 inh)
CCN1C(=O)c2cccc3c(N)ccc(c23)C1=O	PAD4 inh 26.9 | PAD4 FP conf 25.5
COc1ccc2c(c1)CNC2CS(=O)(=O)NCC(C)C (stereo unspecified)	none (no result: PAD4 inh, CTSL1 counter, GSTO1 inh)
COc1cccc2cc(C(=O)NCCc3ccccc3)oc12	PAD4 inh 16.8 | PAD4 FP conf inactive
COc1cc(NC(=O)C2CCCN2S(=O)(=O)c2ccc3c(c2)CC(C)N3C(C)=O)cc(OC)c1 (stereo unspecified)	none
CCOC(=O)c1ccc(S(=O)(=O)Nc2nc3cc(S(=O)(=O)NC4=NCCCCC4)ccc3s2)cc1	PAD4 inh 29.0 | PAD4 FP conf 26.0
COc1ccc(CC(=O)Nc2ccc(OC)nc2)cc1	none
N#Cc1cccc(NS(=O)(=O)c2ccc(S(=O)(=O)N3CCOCC3)cc2)c1	none (no result: CTSL1 counter, GSTO1 inh)
CN(C)CCN(Cc1ccccc1)c1ccccn1	PAD4 inh 73.5 | PAD4 FP conf inactive
O=C(NCc1ccccn1)Nc1ccccc1C(F)(F)F	PAD4 inh 35.1 | PAD4 FP conf inactive
CCN(CC)c1ccc2c(c1)oc(=O)c1c(Cl)cc(=O)oc12	PAD4 inh 25.8 (no result: TDP2 inh) | PAD4 FP conf 19.1
COc1ccc(C(N)c2nccc3cc(OC)c(OC)cc23)cc1OC (stereo unspecified)	PAD4 inh 21.6, CTSL1 counter 26.3, GSTO1 inh 39.3 (no result: TDP2 inh) | PAD4 FP conf inactive
CN(C)S(=O)(=O)c1cccc(NC(=O)CSc2ncnc3ccccc23)c1	PAD4 inh 15.1 | PAD4 FP conf inactive
COCCNC(=O)C(c1ccncc1)N(C(=O)Cn1nnc2ccccc21)c1ccc(OC)cc1 (stereo unspecified)	PAD4 inh 16.0 | PAD4 FP conf 18.6
N#Cc1cccc(NS(=O)(=O)c2ccccc2Cl)c1	PAD4 inh 22.3 (no result: CTSL1 counter, GSTO1 inh) | PAD4 FP conf inactive
CCN1C=C(Cc2ccccc2C)C2=C(C1)C(c1ccccc1C)C(C#N)=C(N)O2 (stereo unspecified)	PAD4 inh 17.3 | PAD4 FP conf inactive
COCCCn1c(=S)[nH]c2c(sc3ccccc32)c1=O	PAD4 inh 18.4 | PAD4 FP conf inactive
O=C(NCc1ccc(Cl)c(Cl)c1)O[C@H]1CC[C@@]23CCCN2C(=O)CCC[C@H]3C1	none (no result: PAD4 inh, CTSL1 counter, GSTO1 inh)
Cc1cc(O)ccc1N/C=C/c1onc(C)c1[N+](=O)[O-]	PAD4 inh 37.1 | PAD4 FP conf inactive
N/C(=N\OS(=O)(=O)c1ccc(Cl)cc1)c1cccnc1	none
Cc1ccccc1NC1=C(Cl)C(=O)OC1OC(=O)c1ccccc1C (stereo unspecified)	PAD4 inh 43.9 | PAD4 FP conf inactive
O=C(N/N=C1\C/C(=N\NC(=O)c2ccncc2)c2ccccc21)c1ccncc1	PAD4 inh 43.6, CTSL1 counter 42.5, GSTO1 inh 56.2 | PAD4 FP conf inactive
CCN1C=C(Cc2ccc(F)cc2)C2=C(C1)C(c1ccc(F)cc1)C(C#N)=C(N)O2 (stereo unspecified)	PAD4 inh 23.8 | PAD4 FP conf inactive
COc1ccc(CNC2CCC23CCC(c2ccccc2)CC3)cc1OC (stereo unspecified)	none (no result: PAD4 inh, CTSL1 counter, GSTO1 inh)
CCOc1ccc(N=C/C=C/c2ccccc2)c(O)c1	PAD4 inh 26.2, GSTO1 inh 54.5 | PAD4 FP conf inactive
CCC1(C)Cc2c(sc3nc(SC)[nH]c(=S)c23)CO1 (stereo unspecified)	PAD4 inh 35.7 (no result: TDP2 inh) | PAD4 FP conf 27.0
CN1CCN(Cc2c(O)ccc3occ(C(=O)c4ccccc4)c23)CC1	none
O=C(Nc1c(-c2ccccc2)[nH][nH]c1=O)c1ccc2ccccc2c1	none (no result: PAD4 inh, CTSL1 counter, GSTO1 inh)
COc1ccccc1NC(=O)OCCN1CCCC12CCC(c1ccccc1)CC2 (stereo unspecified)	none (no result: PAD4 inh, CTSL1 counter, GSTO1 inh)
COc1cccc(/C=C2/CN(C)CC3=C2OC(N)=C(C#N)C3c2cccc(OC)c2)c1 (stereo unspecified)	PAD4 inh 60.9 | PAD4 FP conf inactive
CCOC(=O)[C@]12CCCCC/C=C\1N(Cc1ccc(OC)cc1)C(=O)[C@H]2CC(=O)N1CCC(c2ccccc2)CC1	none (no result: PAD4 inh, CTSL1 counter, GSTO1 inh)
Cc1cccc2c1NC(C)CC2C (stereo unspecified)	PAD4 inh 15.4 | PAD4 FP conf inactive

Source: PubChem (The Scripps Research Institute Molecular Screening Center)
